Test results: ChEMBL document CHEMBL5033992, “Discovery and Synthesis of a Pyrimidine-Based Aurora Kinase Inhibitor to Reduce Levels of MYC Oncoproteins” (J Med Chem, 2021)
Values belong to the molecule of their own block, whether it stands above or below them. Active and inactive are the calls of the source. The calls are words filed in the database; no cut-off is given here.

Tests used:
[1] = AUC (0 to inf) in ICR mouse at 10 mg/kg, po measured up to 24 hrs by LC-MS/MS analysis; format: ADME, organism-based; set-up: route oral, dose 10 mg/kg, time <=24; conditions: in vivo
[2] = Tmax in ICR mouse at 10 mg/kg, po measured up to 24 hrs by LC-MS/MS analysis; format: ADME, organism-based; conditions: in vivo
[3] = Half life in ICR mouse at 10 mg/kg, po measured up to 24 hrs by LC-MS/MS analysis; format: ADME, organism-based; conditions: in vivo
[4] = Cmax in ICR mouse at 10 mg/kg, po measured up to 24 hrs by LC-MS/MS analysis; format: ADME, organism-based; set-up: route oral, dose 10 mg/kg, time <=24; conditions: in vivo
[5] = biological target: T1, Aurora kinase A (Homo sapiens) (UniProt O14965); assay: Inhibition of recombinant GST-tagged N-terminal truncated human Aurora A (123 to 401 residues) expressed in Sf9 insect cell using tetra-LRRASLG peptide as substrate at 100 nM incubated for 120 mins by Kinase-Glo plus luminescent kinase assay relative to control
T1 sequence (whole entry): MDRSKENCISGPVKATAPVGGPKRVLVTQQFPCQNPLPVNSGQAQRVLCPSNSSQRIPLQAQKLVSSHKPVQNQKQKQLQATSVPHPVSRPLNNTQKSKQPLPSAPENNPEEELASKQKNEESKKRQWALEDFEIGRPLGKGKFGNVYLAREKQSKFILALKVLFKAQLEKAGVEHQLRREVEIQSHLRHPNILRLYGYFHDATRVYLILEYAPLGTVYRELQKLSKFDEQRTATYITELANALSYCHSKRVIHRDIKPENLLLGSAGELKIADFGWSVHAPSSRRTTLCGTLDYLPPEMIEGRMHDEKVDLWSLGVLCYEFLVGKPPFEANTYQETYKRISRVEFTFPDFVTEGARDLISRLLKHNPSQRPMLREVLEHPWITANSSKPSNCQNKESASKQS

[6] = Effect on cMYC protein expression level in human NCI-H82 cells assessed as fold change at 1 uM incubated for 24 hrs by Western blot analysis relative to control; format: functional
Outline: (§1)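 Cells treated with compound at various concentrations for 24 h, then washed in PBS, lysed in Laemmli buffer and boiled 10 min. Lysates run on SDS-PAGE, transferred to PVDF and probed with antibodies, then AP- or HRP-conjugated secondaries with chemiluminescent detection. Loading control β-actin. NCI-H82 grown in RPMI1640 and SK-N-BE(2) in MEM, each with 10% FBS. Relative levels quantified from triplicate experiments.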

[7] = Effect on MYCN protein expression level in human SKNBE2 cells assessed as fold change at 1 uM incubated for 24 hrs by Western blot analysis relative to control; format: functional, SK-N-BE(2); outline: as §1
[8] = test system: NCI-H82; assay: Growth inhibition of human NCI-H82 cells assessed as reduction in cell viability after 72 hrs by PrestoBlue Cell Viability assay; format: functional, cell-based; conditions: NCI-H82, 72 h
Outline: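 Cells seeded at 5000–10,000 per well, grown 24 h in RPMI1640 with 10% FBS and antibiotics, then exposed to compound at 0–10 μM for 72 h. Viability read by PrestoBlue fluorescence. IC50 from triplicate eight-point titration.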

[9] = test system: SK-N-BE(2); assay: Growth inhibition of human SKNBE2 cells assessed as reduction in cell viability after 24 hrs by PrestoBlue Cell Viability assay; conditions: SKNBE2, 24 h
[10] = test system: NCI-H82; assay: Induction of cell cycle arrest in human NCI-H82 cells at 1 uM after 24 hrs by Propidium iodide staining based flow cytometric analysis; format: functional
[11] = AUC (0 to inf) in ICR mouse at 2 mg/kg, iv measured up to 24 hrs by LC-MS/MS analysis; format: ADME, organism-based; set-up: route intravenous, dose 2 mg/kg, time <=24; conditions: in vivo; for AUC(0-inf): ICR
[12] = Half life in ICR mouse at 2 mg/kg, iv measured up to 24 hrs by LC-MS/MS analysis; format: ADME, organism-based; conditions: in vivo
[13] = Volume of distribution at steady state in ICR mouse at 2 mg/kg, iv measured up to 24 hrs by LC-MS/MS analysis; format: ADME, organism-based; conditions: in vivo, read-out: Vdss
[14] = Clearance in ICR mouse at 2 mg/kg, iv measured up to 24 hrs by LC-MS/MS analysis; format: ADME, organism-based; conditions: in vivo
[15] = Oral bioavailability in ICR mouse at 10 mg/kg measured up to 24 hrs by LC-MS/MS analysis; format: ADME, organism-based; conditions: in vivo

AUC(0-inf) [1]: 961 ng·h/mL | Tmax [2]: 0.4 h | half-life [3]: 2.3 h | Cmax [4]: 274 ng/mL
SMILES: CCOC(=O)n1nc(Nc2cc(N3CCN(CC)CC3)nc(N[C@H]3CCN(C(=O)c4ccc(Cl)cc4F)C3)n2)cc1C

inhibition [5]: < 50%
SMILES: CCN1CCN(c2cc(Nc3cc(C)[nH]n3)nc(N[C@H]3CCN(C(=O)c4cc(F)c(F)cc4F)C3)n2)CC1

SMILES: CCN1CCN(c2cc(Nc3cc(C)[nH]n3)nc(N[C@H]3CCN(C(=O)c4ccccc4)C3)n2)CC1
fold change (FC) [6]: 0.93 | fold change (FC) [7]: 0.919

SMILES: CCN1CCN(C(=O)Cc2ccc(Nc3ncc(F)c(Nc4ccc(C(=O)Nc5ccccc5Cl)cc4)n3)cc2)CC1
IC50 [8]: 1 nM | IC50 [9]: 1 nM

SMILES: CCN1CCN(c2cc(Nc3cc(C)[nH]n3)nc(N[C@H]3CCN(C(=O)c4cccc(Cl)c4F)C3)n2)CC1
fold change (FC) [7]: 0.741

inhibition [5]: < 50%
SMILES: CCN1CCN(c2cc(Nc3cc(C)[nH]n3)nc(N[C@H]3CCN(C(=O)c4cc(F)c(Cl)c(F)c4)C3)n2)CC1

IC50 [8]: 1 nM | IC50 [9]: 1 nM
SMILES: CCN(CCCOc1ccc2c(Nc3cc(CC(=O)Nc4cccc(F)c4)[nH]n3)ncnc2c1)CCOP(=O)(O)O [BARASERTIB]
Activity [10]: Active

AUC ([11]; 24 h): 351 ng·h/mL | AUC(0-inf) [1]: 243 ng·h/mL | Tmax [2]: 0.4 h | half-life [12]: 1 h | half-life [3]: 1.9 h | Vd [13]: 0.9 L/kg | Cmax [4]: 114 ng/mL
SMILES: CCC(=O)n1nc(Nc2cc(N3CCN(CC)CC3)nc(N[C@H]3CCN(C(=O)c4ccc(Cl)cc4F)C3)n2)cc1C

SMILES: Cc1cc(Nc2cc(N3CCN(C)CC3)nc(N[C@H]3CCN(C(=O)c4cccc(Cl)c4F)C3)n2)n[nH]1
fold change (FC) [6]: 0.843 | fold change (FC) [7]: 0.815

inhibition [5]: < 50%
SMILES: CCN1CCN(c2cc(Nc3cc(C)[nH]n3)nc(N[C@H]3CCN(S(=O)(=O)c4ccc(Cl)cc4F)C3)n2)CC1

inhibition [5]: < 50%
SMILES: CCN1CCN(c2cc(Nc3cc(C)[nH]n3)nc(N[C@H]3CCN(C(=O)c4ccc(Cl)nc4F)C3)n2)CC1

SMILES: Cc1cc(Nc2cc(N3CC(N(C)C)C3)nc(N[C@H]3CCN(C(=O)c4cccc(Cl)c4F)C3)n2)n[nH]1
fold change (FC) [6]: 1.084 | fold change (FC) [7]: 0.754

inhibition [5]: < 50%
SMILES: CCN1CCN(c2cc(Nc3cc(C)[nH]n3)nc(N[C@H]3CCN(C(=O)c4ccc(C(F)(F)F)cc4F)C3)n2)CC1

AUC(0-inf) [11]: 780 ng·h/mL | clearance [14]: 38 mL/min/kg | AUC(0-inf) [1]: 1130 ng·h/mL | Tmax [2]: 0.5 h | half-life [12]: 5 h | half-life [3]: 3.3 h | Vd [13]: 4.9 L/kg | bioavailability [15]: 28.9% | Cmax [4]: 690 ng/mL
SMILES: CCN1CCN(c2cc(Nc3cc(C)nn3C(=O)OC(C)(C)C)nc(N[C@H]3CCN(C(=O)c4ccc(Cl)cc4F)C3)n2)CC1

AUC(0-inf) [11]: 401 ng·h/mL | clearance [14]: 73.3 mL/min/kg | AUC(0-inf) [1]: 157 ng·h/mL | Tmax [2]: 1.4 h | half-life [12]: 5.5 h | half-life [3]: 2.2 h | Vd [13]: 18.8 L/kg | bioavailability [15]: 7.8% | Cmax [4]: 36.1 ng/mL
SMILES: CCN1CCN(c2cc(Nc3cc(C)nn3C(=O)C(C)(C)C)nc(N[C@H]3CCN(C(=O)c4ccc(Cl)cc4F)C3)n2)CC1

SMILES: Cc1cc(Nc2cc(N(C)CCN(C)C)nc(N[C@H]3CCN(C(=O)c4cccc(Cl)c4F)C3)n2)n[nH]1
fold change (FC) [6]: 0.911 | fold change (FC) [7]: 0.805

SMILES: Cc1cc(Nc2cc(N3CC[C@H](N(C)C)C3)nc(N[C@H]3CCN(C(=O)c4cccc(Cl)c4F)C3)n2)n[nH]1
fold change (FC) [6]: 0.996 | fold change (FC) [7]: 0.809
